{
  "source": "paper PMC9352332",
  "about": "(ACS Omega, 2022)",
  "key": {"ALR1": {"target": "ALR1 (Bos taurus, UniProt Q3ZCJ2)", "sequence (Q3ZCJ2 whole entry)": "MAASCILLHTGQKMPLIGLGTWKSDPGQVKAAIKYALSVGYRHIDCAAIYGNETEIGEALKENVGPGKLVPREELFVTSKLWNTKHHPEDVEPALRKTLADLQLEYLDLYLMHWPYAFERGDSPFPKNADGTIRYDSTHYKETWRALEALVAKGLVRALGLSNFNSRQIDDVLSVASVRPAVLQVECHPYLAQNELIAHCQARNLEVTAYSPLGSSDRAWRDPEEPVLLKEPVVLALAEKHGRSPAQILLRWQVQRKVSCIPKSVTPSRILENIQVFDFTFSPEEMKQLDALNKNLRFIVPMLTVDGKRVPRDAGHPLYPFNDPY", "experiment": "ALR1 in vitro enzyme inhibition assay", "type": "biochemical, calf", "how_it_was_run": "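Enzyme in sodium phosphate buffer pH 6.2, preincubated 10 min at 32 °C with test compound and substrate, without NADPH. Reaction started with NADPH and followed for 5 min. Absorbance read before and after cofactor addition gives % inhibition. Compound dissolved in DMSO and diluted in water to 0.1% DMSO in assay. Valproic acid is the standard. IC50 from nonlinear regression of log concentration vs remaining activity.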"}, "[1]": {"experiment": "DPPH free-radical scavenging", "settings": "DPPH 0.025 mg mL–1 in methanol, 100 μM test compound, 517 nm", "how_it_was_run": "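Test compound mixed with methanolic DPPH and read spectrophotometrically. Percent scavenging is calculated from absorbance of sample relative to control. Ascorbic acid is the positive control.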"}, "[2]": {"test_system": "advanced glycation end products (AGEs)", "experiment": "Bovine serum albumin glycation", "type": "biochemical", "settings": "BSA 1 mg mL–1, 0.5 M glucose, test compound (1 mM), pH 7.4, 50 °C, 4 days; AG positive control 100 μM", "how_it_was_run": "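BSA and glucose were incubated in 0.1 M PBS, in the dark, with or without test compound. AGE fluorescence was read at excitation 350 nm and emission 460 nm. Percent inhibition was calculated from the glucose-dependent fluorescence increase (BSA ± glucose), compared with the BSA + glucose signal with or without test compound. A vehicle served as the negative control. Values are mean ± S.E.M. of three independent incubations, with Student t-test vs aminoguanidine.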"}, "ALR2": {"target": "ALR2 (Homo sapiens, UniProt P15121)", "experiment": "ALR2 in vitro enzyme inhibition assay", "type": "biochemical", "settings": "for selectivity of inhibition, ALR2 versus ALR1 (in words): judged from ALR1 and ALR2 in vitro inhibition data"}},
  "data": [
    {"smiles": "Cc1ccc(O)c(C=NNC(=S)Nc2ccccc2)c1", "note": "[3a, 2-(2-Hydroxy-5-methylbenzylidene)-N-phenylhydrazinecarbothioamide]", "values": [
      {"measurement": "IC50", "setting": "ALR1", "value": "5.13 ± 0.037", "unit": "µM"},
      {"measurement": "% FRSA (percent free-radical scavenging activity)", "setting": "[1]", "value": 56.78, "unit": "%"},
      {"measurement": "% inhibition of AGEs (advanced glycation end-product formation)", "setting": "[2]", "value": 59.12, "unit": "%"},
      {"measurement": "IC50", "setting": "ALR2", "value": "4.99 ± 0.035", "unit": "µM"},
      {"measurement": "selectivity of inhibition, ALR2 versus ALR1 (in words)", "setting": "ALR2", "value": "strong but nonselective inhibition of ALR1 and ALR2"}
    ]},
    {"smiles": "Cc1ccc(NC(=S)NN=Cc2cc(C)ccc2O)c(C)c1", "note": "[3b, N-(2,4-Dimethylphenyl)-2-(2-hydroxy-5-methylbenzylidene)hydrazinecarbothioamide]", "values": [
      {"measurement": "% FRSA (percent free-radical scavenging activity)", "setting": "[1]", "value": 63.24, "unit": "%"},
      {"measurement": "% inhibition of AGEs (advanced glycation end-product formation)", "setting": "[2]", "value": 50.78, "unit": "%"},
      {"measurement": "IC50", "setting": "ALR2", "value": "2.55 ± 0.021", "unit": "µM"},
      {"measurement": "selectivity of inhibition, ALR2 versus ALR1 (in words)", "setting": "ALR2", "value": "strong and selective inhibition of ALR2"}
    ]},
    {"smiles": "COc1cccc(NC(=S)NN=Cc2cc(C)ccc2O)c1", "note": "[3c, 2-(2-Hydroxy-5-methylbenzylidene)-N-(3-methoxyphenyl)hydrazinecarbothioamide]", "values": [
      {"measurement": "% FRSA (percent free-radical scavenging activity)", "setting": "[1]", "value": 65.67, "unit": "%"},
      {"measurement": "% inhibition of AGEs (advanced glycation end-product formation)", "setting": "[2]", "value": 66.40, "unit": "%"},
      {"measurement": "IC50", "setting": "ALR2", "value": "1.42 ± 0.024", "unit": "µM"},
      {"measurement": "selectivity of inhibition, ALR2 versus ALR1 (in words)", "setting": "ALR2", "value": "strong and selective inhibition of ALR2"}
    ]},
    {"smiles": "Cc1ccc(O)c(C=NNC(=S)NCc2ccc(Cl)cc2)c1", "note": "[3d, N-(4-Chlorobenzyl)-2-(2-hydroxy-5-methylbenzylidene)hydrazinecarbothioamide]", "values": [
      {"measurement": "% FRSA (percent free-radical scavenging activity)", "setting": "[1]", "value": 61.34, "unit": "%"},
      {"measurement": "% inhibition of AGEs (advanced glycation end-product formation)", "setting": "[2]", "value": 62.81, "unit": "%"}
    ]},
    {"smiles": "Cc1ccc(O)c(C=NNC(=S)NCc2ccccc2)c1", "note": "[3e, N-Benzyl-2-(2-hydroxy-5-methylbenzylidene)hydrazinecarbothioamide]", "values": [
      {"measurement": "% FRSA (percent free-radical scavenging activity)", "setting": "[1]", "value": 65.66, "unit": "%"},
      {"measurement": "% inhibition of AGEs (advanced glycation end-product formation)", "setting": "[2]", "value": 56.73, "unit": "%"}
    ]},
    {"smiles": "Cc1ccc(O)c(C=NNC(=S)NC2CCCCC2)c1", "note": "[3f, N-Cyclohexyl-2-(2-hydroxy-5-methylbenzylidene)hydrazinecarbothioamide]", "values": [
      {"measurement": "% FRSA (percent free-radical scavenging activity)", "setting": "[1]", "value": 57.84, "unit": "%"},
      {"measurement": "% inhibition of AGEs (advanced glycation end-product formation)", "setting": "[2]", "value": 59.86, "unit": "%"}
    ]},
    {"smiles": "Cc1ccc(O)c(C=NNC(=S)Nc2ccc(Br)cc2)c1", "note": "[3g, N-(4-Bromophenyl)-2-(2-hydroxy-5-methylbenzylidene)hydrazinecarbothioamide]", "values": [
      {"measurement": "% FRSA (percent free-radical scavenging activity)", "setting": "[1]", "value": 53.56, "unit": "%"},
      {"measurement": "% inhibition of AGEs (advanced glycation end-product formation)", "setting": "[2]", "value": 51.33, "unit": "%"},
      {"measurement": "IC50", "setting": "ALR2", "value": "8.37 ± 0.062", "unit": "µM"},
      {"measurement": "selectivity of inhibition, ALR2 versus ALR1 (in words)", "setting": "ALR2", "value": "strong and selective inhibition of ALR2"}
    ]},
    {"smiles": "Cc1ccc(NC(=S)NN=Cc2cc(C)ccc2O)cc1", "note": "[3h, 2-(2-Hydroxy-5-methylbenzylidene)-N-(p-tolyl)hydrazinecarbothioamide]", "values": [
      {"measurement": "IC50", "setting": "ALR1", "value": "15.8 ± 0.027", "unit": "µM"},
      {"measurement": "% FRSA (percent free-radical scavenging activity)", "setting": "[1]", "value": 64.94, "unit": "%"},
      {"measurement": "IC50", "setting": "ALR2", "value": "3.8 ± 0.072", "unit": "µM"},
      {"measurement": "selectivity of inhibition, ALR2 versus ALR1 (in words)", "setting": "ALR2", "value": "strong but nonselective inhibition of ALR1 and ALR2"}
    ]},
    {"smiles": "Cc1ccc(O)c(C=NNC(=S)Nc2c(C)cccc2C)c1", "note": "[3i, N-(2,6-Dimethylphenyl)-2-(2-hydroxy-5-methylbenzylidene)hydrazinecarbothioamide]", "values": [
      {"measurement": "IC50", "setting": "ALR1", "value": "2.14 ± 0.031", "unit": "µM"},
      {"measurement": "% FRSA (percent free-radical scavenging activity)", "setting": "[1]", "value": 71.34, "unit": "%"},
      {"measurement": "% inhibition of AGEs (advanced glycation end-product formation)", "setting": "[2]", "value": 64.41, "unit": "%"},
      {"measurement": "IC50", "setting": "ALR2", "value": "2.06 ± 0.057", "unit": "µM"},
      {"measurement": "selectivity of inhibition, ALR2 versus ALR1 (in words)", "setting": "ALR2", "value": "strong but nonselective inhibition of ALR1 and ALR2"}
    ]},
    {"smiles": "Cc1ccc(O)c(C=NNC(=S)Nc2ccc(F)cc2F)c1", "note": "[3j, N-(2,4-Difluorophenyl)-2-(2-hydroxy-5-methylbenzylidene)hydrazinecarbothioamide]", "values": [
      {"measurement": "% FRSA (percent free-radical scavenging activity)", "setting": "[1]", "value": 66.57, "unit": "%"},
      {"measurement": "% inhibition of AGEs (advanced glycation end-product formation)", "setting": "[2]", "value": 61.60, "unit": "%"},
      {"measurement": "IC50", "setting": "ALR2", "value": "4.95 ± 0.066", "unit": "µM"},
      {"measurement": "selectivity of inhibition, ALR2 versus ALR1 (in words)", "setting": "ALR2", "value": "strong and selective inhibition of ALR2"}
    ]},
    {"smiles": "Cc1ccc(O)c(C=NNC(=S)Nc2cccc(F)c2)c1", "note": "[3k, N-(3-Fluorophenyl)-2-(2-hydroxy-5-methylbenzylidene)hydrazinecarbothioamide]", "values": [
      {"measurement": "% FRSA (percent free-radical scavenging activity)", "setting": "[1]", "value": 53.88, "unit": "%"},
      {"measurement": "IC50", "setting": "ALR2", "value": "14.03 ± 0.047", "unit": "µM"},
      {"measurement": "selectivity of inhibition, ALR2 versus ALR1 (in words)", "setting": "ALR2", "value": "strong and selective inhibition of ALR2"}
    ]},
    {"smiles": "Cc1ccc(O)c(C=NNC(=S)Nc2ccc(Cl)cc2)c1", "note": "[3l, N-(4-Chlorophenyl)-2-(2-hydroxy-5-methylbenzylidene)hydrazinecarbothioamide]", "values": [
      {"measurement": "% FRSA (percent free-radical scavenging activity)", "setting": "[1]", "value": 62.44, "unit": "%"},
      {"measurement": "% inhibition of AGEs (advanced glycation end-product formation)", "setting": "[2]", "value": 56.61, "unit": "%"},
      {"measurement": "IC50", "setting": "ALR2", "value": "3.8 ± 0.027", "unit": "µM"},
      {"measurement": "selectivity of inhibition, ALR2 versus ALR1 (in words)", "setting": "ALR2", "value": "strong and selective inhibition of ALR2"}
    ]},
    {"smiles": "Cc1ccc(O)c(C=NNC(=S)Nc2ccccc2C)c1", "note": "[3m, 2-(2-Hydroxy-5-methylbenzylidene)-N-(o-tolyl)hydrazinecarbothioamide]", "values": [
      {"measurement": "IC50", "setting": "ALR1", "value": "4.57 ± 0.076", "unit": "µM"},
      {"measurement": "% FRSA (percent free-radical scavenging activity)", "setting": "[1]", "value": 63.87, "unit": "%"},
      {"measurement": "% inhibition of AGEs (advanced glycation end-product formation)", "setting": "[2]", "value": 53.08, "unit": "%"},
      {"measurement": "IC50", "setting": "ALR2", "value": "1.96 ± 0.029", "unit": "µM"},
      {"measurement": "selectivity of inhibition, ALR2 versus ALR1 (in words)", "setting": "ALR2", "value": "strong but nonselective inhibition of ALR1 and ALR2"}
    ]},
    {"smiles": "Cc1ccc(O)c(C=NNC(=S)Nc2ccc(C(C)C)cc2)c1", "note": "[3n, 2-(2-Hydroxy-5-methylbenzylidene)-N-(4-isopropylphenyl)hydrazinecarbothioamide]", "values": [
      {"measurement": "% FRSA (percent free-radical scavenging activity)", "setting": "[1]", "value": 55.93, "unit": "%"},
      {"measurement": "% inhibition of AGEs (advanced glycation end-product formation)", "setting": "[2]", "value": 68.66, "unit": "%"},
      {"measurement": "IC50", "setting": "ALR2", "value": "3.11 ± 0.038", "unit": "µM"},
      {"measurement": "selectivity of inhibition, ALR2 versus ALR1 (in words)", "setting": "ALR2", "value": "strong and selective inhibition of ALR2"}
    ]},
    {"smiles": "Cc1ccc(O)c(C=NNC(=S)NCCc2ccccc2)c1", "note": "[3o, 2-(2-Hydroxy-5-methylbenzylidene)-N-phenethylhydrazinecarbothioamide]", "values": [
      {"measurement": "% FRSA (percent free-radical scavenging activity)", "setting": "[1]", "value": 68.56, "unit": "%"},
      {"measurement": "IC50", "setting": "ALR2", "value": "12.15 ± 0.083", "unit": "µM"},
      {"measurement": "selectivity of inhibition, ALR2 versus ALR1 (in words)", "setting": "ALR2", "value": "strong and selective inhibition of ALR2"}
    ]},
    {"smiles": "Cc1ccc(O)c(C=NNC(=S)Nc2ccc(N(C)C)cc2)c1", "note": "[3p, N-(4-(Dimethylamino)phenyl)-2-(2-hydroxy-5-methylbenzylidene)hydrazinecarbothioamide]", "values": [
      {"measurement": "% FRSA (percent free-radical scavenging activity)", "setting": "[1]", "value": 71.53, "unit": "%"},
      {"measurement": "% inhibition of AGEs (advanced glycation end-product formation)", "setting": "[2]", "value": 64.81, "unit": "%"},
      {"measurement": "IC50", "setting": "ALR2", "value": "10.67 ± 0.064", "unit": "µM"},
      {"measurement": "selectivity of inhibition, ALR2 versus ALR1 (in words)", "setting": "ALR2", "value": "strong and selective inhibition of ALR2"}
    ]},
    {"smiles": "N=C(N)NN", "note": "[6-AG, 6-Aminoguanidine, reference compound]", "values": [
      {"measurement": "% inhibition of AGEs (advanced glycation end-product formation)", "setting": "[2]", "value": 79.34, "unit": "%"}
    ]}
  ]
}
